Test results reported in ChEMBL document CHEMBL2321860, “2-Arylpyrazolo[4,3-d]pyrimidin-7-amino derivatives as new potent and selective human A3 adenosine receptor antagonists. Molecular modeling studies and pharmacological evaluation” (J Med Chem, 2013).
Active and inactive are the calls of the source. The rule behind the calls is not given here.

Legend:
Adenosine receptor A2a [1] = target: T1, Adenosine receptor A2a (Homo sapiens, UniProt P29274); assay: Displacement of [3H]ZM241385 from human A2A adenosine receptor expressed in CHO cells after 60 mins by scintillation counting analysis; format: cell-based
T1 sequence (P29274 whole entry): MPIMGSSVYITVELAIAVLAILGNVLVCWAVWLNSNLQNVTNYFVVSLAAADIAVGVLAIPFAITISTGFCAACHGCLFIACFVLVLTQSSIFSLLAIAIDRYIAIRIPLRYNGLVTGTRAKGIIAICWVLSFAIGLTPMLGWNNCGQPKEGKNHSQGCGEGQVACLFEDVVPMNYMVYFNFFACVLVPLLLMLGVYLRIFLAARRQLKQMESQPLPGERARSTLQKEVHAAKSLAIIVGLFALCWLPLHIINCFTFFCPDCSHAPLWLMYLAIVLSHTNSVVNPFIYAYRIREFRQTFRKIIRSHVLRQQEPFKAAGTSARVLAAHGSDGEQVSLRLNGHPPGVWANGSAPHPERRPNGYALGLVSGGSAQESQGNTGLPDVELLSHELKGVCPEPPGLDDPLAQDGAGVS
How it was run: (§1)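 Human A2A CHO membranes (50 μg protein) incubated with 1 nM [3H]ZM-241385 in 50 mM Tris-HCl, 10 mM MgCl2, pH 7.4, for 60 min at 4 °C, using 6–8 concentrations or 1 μM for % inhibition. Nonspecific binding defined with 1 μM ZM-241385. Ki via Cheng–Prusoff, mean SEM of four assays in duplicate.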

Adenosine receptor A1 = target: T2, Adenosine receptor A1 (Homo sapiens, UniProt P30542); assay: Displacement of [3H]DPCPX from human A1 adenosine receptor expressed in CHO cells after 120 mins by scintillation counting analysis; format: cell-based
T2 sequence (P30542 whole entry): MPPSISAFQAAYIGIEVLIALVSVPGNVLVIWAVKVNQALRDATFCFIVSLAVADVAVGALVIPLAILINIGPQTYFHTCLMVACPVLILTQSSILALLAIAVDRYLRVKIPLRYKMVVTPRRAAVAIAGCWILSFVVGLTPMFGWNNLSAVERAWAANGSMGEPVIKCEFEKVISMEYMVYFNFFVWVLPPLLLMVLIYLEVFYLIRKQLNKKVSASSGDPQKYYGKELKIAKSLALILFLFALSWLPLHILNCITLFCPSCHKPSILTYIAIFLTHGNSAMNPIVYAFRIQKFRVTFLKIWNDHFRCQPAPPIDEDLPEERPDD

Adenosine receptor A2b = target: T3, Adenosine receptor A2b (Homo sapiens, UniProt P29275); assay: Inhibition of human A2B adenosine receptor transfected in CHO cells assessed as inhibition of NECA-induced cyclic AMP production after 10 mins by competitive protein binding assay; format: cell-based
T3 sequence (P29275 whole entry): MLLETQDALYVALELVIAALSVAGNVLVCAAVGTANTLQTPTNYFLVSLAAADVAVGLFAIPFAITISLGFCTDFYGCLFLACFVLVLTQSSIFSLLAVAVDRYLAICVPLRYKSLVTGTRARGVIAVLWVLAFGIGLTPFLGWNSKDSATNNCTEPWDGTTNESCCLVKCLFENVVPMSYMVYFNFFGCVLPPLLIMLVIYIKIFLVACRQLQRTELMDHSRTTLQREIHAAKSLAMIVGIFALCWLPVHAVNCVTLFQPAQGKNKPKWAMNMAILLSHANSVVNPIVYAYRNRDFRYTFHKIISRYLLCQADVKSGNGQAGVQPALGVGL
How it was run: (§2)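 Human A2B CHO cells (1 × 10⁶/assay) preincubated 10 min at 37 °C in buffer with adenosine deaminase (2 IU/mL) and Ro 20-1724. Antagonist inhibition of 200 nM NECA-stimulated cAMP measured; reaction stopped with TCA. cAMP quantified by [3H]cAMP competition with adrenal binding protein. IC50 by sigmoid fit, mean SEM of four experiments; % inhibition at 1 μM.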

[2] = target: T4, Adenosine receptor A3 (Homo sapiens) (UniProt P0DMS8); assay: Displacement of [125I]AB-MECA from human A3 adenosine receptor expressed in CHO cells at 1 uM after 60 mins by scintillation counting analysis; format: cell-based
T4 sequence (whole entry): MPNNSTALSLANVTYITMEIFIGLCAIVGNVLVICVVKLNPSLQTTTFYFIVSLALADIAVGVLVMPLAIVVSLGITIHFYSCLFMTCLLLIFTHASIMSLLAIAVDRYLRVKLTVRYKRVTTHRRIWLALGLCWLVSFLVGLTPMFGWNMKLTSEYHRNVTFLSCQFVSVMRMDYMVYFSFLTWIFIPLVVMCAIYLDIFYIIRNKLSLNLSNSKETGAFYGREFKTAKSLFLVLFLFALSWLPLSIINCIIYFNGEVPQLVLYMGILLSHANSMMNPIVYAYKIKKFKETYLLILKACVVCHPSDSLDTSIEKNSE
How it was run: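 Human A3 CHO membranes (50 μg protein) incubated with 0.5 nM [125I]AB-MECA in 50 mM Tris-HCl, 10 mM MgCl2, 1 mM EDTA, pH 7.4, for 60 min at 37 °C. Nonspecific binding defined with 1 μM AB-MECA. Filtration then counting. Output is % inhibition at 1 μM.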

HT-29 [3] = assay: Antiapoptotic activity against human HT-29 cells assessed as cell viability at 10 uM after 48 hrs by MTT assay in presence of 30 uM oxaliplatin (reference value: 81.9 +/- 0.9%); format: functional
How it was run: (§3)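 HT-29 cells in DMEM high glucose with 20% FBS, grown to confluence and serum-starved overnight. Cells were treated for 48 h with oxaliplatin (0.3–100 μM) with or without 10 μM test compound. Viability was read as MTT reduction (1 mg/mL, 2 h, 37 °C), formazan in DMSO, absorbance 580 nm. Output is % of control, quadruplicate on at least three cell batches.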

[4] = target: T5, Adenosine receptor A2b (Homo sapiens) (UniProt P29275); assay: Inhibition of human A2B adenosine receptor transfected in CHO cells assessed as inhibition of NECA-induced cyclic AMP production at 1 uM after 10 mins by competitive protein binding assay; format: cell-based; how it was run: as §2
T5 sequence (whole entry): T3 sequence (P29275 whole entry)

Adenosine receptor A2a [5] = target: T1, Adenosine receptor A2a; assay: Displacement of [3H]ZM241385 from human A2A adenosine receptor expressed in CHO cells at 1 uM after 60 mins by scintillation counting analysis; format: cell-based; how it was run: as §1
Astrocyte [6] = assay: Antiapoptotic activity against Sprague-Dawley rat astrocytes assessed as reduction of oxaliplatin-induced caspase-3 activity at 1 uM after 4 hrs by fluorimetric assay; format: functional, cell-based
How it was run: (§4)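 Primary cortical astrocytes from newborn (P1–P3) rats, GFAP-positive, used 21 days after isolation and serum-starved overnight. Cells were exposed to 100 μM oxaliplatin for 4 h with test compound co-incubated. Lysates were incubated with 0.025 mM Z-DEVD-R110 at 25 °C for 30 min and read by fluorescence (ex 496/em 520 nm). Output is % of untreated control, mean SEM.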

HT-29 [7] = assay: Antiapoptotic activity against human HT-29 cells assessed as cell viability at 10 uM after 48 hrs by MTT assay in presence of 1 uM oxaliplatin (reference value: 94.9 +/- 1.3%); format: functional; how it was run: as §3
HT-29 [8] = assay: Antiapoptotic activity against human HT-29 cells assessed as cell viability at 10 uM after 48 hrs by MTT assay in presence of 0.3 uM oxaliplatin (reference value: 97.6 +/- 0.9%); format: functional; how it was run: as §3
[9] = target: T6, Adenosine receptor A1 (Homo sapiens) (UniProt P30542); assay: Displacement of [3H]DPCPX from human A1 adenosine receptor expressed in CHO cells at 1 uM after 120 mins by scintillation counting analysis; format: cell-based
T6 sequence (whole entry): T2 sequence (P30542 whole entry)

HT-29 [10] = assay: Antiapoptotic activity against human HT-29 cells assessed as cell viability at 10 uM after 48 hrs by MTT assay in presence of 100 uM oxaliplatin (reference value: 52.2 +/- 0.5%); format: functional; how it was run: as §3
Adenosine receptor A3 [11] = target: T7, Adenosine receptor A3 (Homo sapiens, UniProt P0DMS8); assay: Inhibition of human A3 adenosine receptor transfected in CHO cells assessed as inhibition of forskolin-induced cyclic AMP production after 10 mins by competitive protein binding assay in presence of CI-IB-MECA; format: functional, cell-based
T7 sequence (P0DMS8 whole entry): T4 sequence (whole entry)
How it was run: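 Human A3 CHO cells (1 × 10⁶/assay) preincubated 10 min at 37 °C with adenosine deaminase and Ro 20-1724. Antagonist potency measured against 100 nM Cl-IB-MECA-mediated inhibition of 1 μM forskolin-stimulated cAMP. cAMP quantified by [3H]cAMP competition binding. IC50 by sigmoid regression, mean SEM of four experiments.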

HT-29 [12] = assay: Antiapoptotic activity against human HT-29 cells assessed as cell viability at 10 uM after 48 hrs by MTT assay in presence of 10 uM oxaliplatin (reference value: 87.2 +/- 0.9%); format: functional; details: HT-29, 48 h, read-out: Activity; how it was run: as §3
[13] = target: T8, Adenosine receptor A3 (Rattus norvegicus) (UniProt P28647); assay: Displacement of [125I]AB-MECA from rat A3 adenosine receptor expressed in HEK293 cells at 1 uM after 60 mins by scintillation counting analysis; format: cell-based
T8 sequence (whole entry): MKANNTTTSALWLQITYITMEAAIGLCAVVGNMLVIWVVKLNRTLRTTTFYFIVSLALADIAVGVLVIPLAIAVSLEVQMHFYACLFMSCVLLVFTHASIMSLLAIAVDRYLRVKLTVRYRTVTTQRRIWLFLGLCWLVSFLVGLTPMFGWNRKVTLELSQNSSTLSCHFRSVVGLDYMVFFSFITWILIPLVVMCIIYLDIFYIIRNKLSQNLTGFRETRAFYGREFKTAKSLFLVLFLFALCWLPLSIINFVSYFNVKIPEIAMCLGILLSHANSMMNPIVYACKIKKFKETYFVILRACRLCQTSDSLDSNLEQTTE
How it was run: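 Rat A3 receptor in HEK293 membranes (10 μg protein) incubated with 0.5 nM [125I]AB-MECA in 50 mM Tris-HCl, 10 mM MgCl2, 1 mM EDTA, pH 7.4, for 60 min at 37 °C. Nonspecific binding defined with 1 μM AB-MECA. Filtration then scintillation counting. Output is % inhibition at 1 μM.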

HT-29 [14] = assay: Antiapoptotic activity against human HT-29 cells assessed as cell viability at 10 uM after 48 hrs by MTT assay in presence of 3 uM oxaliplatin (reference value: 92.3 +/- 1.0%); format: functional; how it was run: as §3
Astrocyte [15] = assay: Antiapoptotic activity against Sprague-Dawley rat astrocytes assessed as reduction of oxaliplatin-induced caspase-3 activity at 0.1 to 10 uM after 4 hrs by fluorimetric assay; format: functional, cell-based; how it was run: as §4
Adenosine receptor A3 [16] = target: T7, Adenosine receptor A3; assay: Displacement of [125I]AB-MECA from human A3 adenosine receptor expressed in CHO cells after 60 mins by scintillation counting analysis; format: cell-based

Ki (Adenosine receptor A2a [1])	Ki (Adenosine receptor A1)	IC50 (Adenosine receptor A2b)	inhibition [2]	inhibition [4]	inhibition (Adenosine receptor A2a [5])	Activity (Astrocyte [6])	inhibition [9]	IC50 (Adenosine receptor A3 [11])	inhibition [13]	Activity (Astrocyte [15])	Ki (Adenosine receptor A3 [16])	SMILES	Activity (HT-29 [3])	Activity (HT-29 [7])	Activity (HT-29 [8])	Activity (HT-29 [10])	viability at 10 µM (HT-29 [12])	Activity (HT-29 [14])
110 nM	150 nM	420 nM	39%									Nc1nc(Cc2ccccc2)nc2cn(-c3ccccc3)nc12						
246 nM	70 nM	320 nM	40%									Cc1nc(N)c2nn(-c3ccccc3)cc2n1						
				2%	18%	Active	29%	80 nM	3%	Active	24 nM	COc1ccc(-n2cc3nc(-c4ccccc4)nc(NC(=O)Cc4ccccc4)c3n2)cc1	78.8%	90.2%	95.1%	54.8%	82.2%	86.6%
325 nM	75 nM	440 nM	48%									Nc1nc(-c2ccccc2)nc2cn(-c3ccccc3)nc12						
